Consider 16 compounds from ChEMBL document CHEMBL1158496, “Design and synthesis of 2-(3-benzo[b]thienyl)-6,7-methylenedioxyquinolin-4-one analogues as potent antitumor agents that inhibit tubulin assembly” (J Med Chem, 2009).

Molecules are shown by their SMILES. The source made the active and inactive calls. No cut-off for these calls is given here.

One experiment has as its system HL-60. Briefly: Cytotoxicity against human HL60 cells by MTT assay. Type of experiment: functional, cell-based. The procedure, abridged:
(§1)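 After compound treatment, cells washed once with PBS and incubated 2 h with MTT. Formazan dissolved in DMSO, absorbance read at 570 nm.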
Background: Tetrazolium assays rely on reduction of a dye to a coloured formazan, in cell work by metabolically active cells.

The test system of the next experiment is HCT-116. Briefly: Cytotoxicity against human HCT116 cells by MTT assay. Format: functional, cell-based. The procedure, abridged:
as §1

The test system of the next experiment is A549. Briefly: Cytotoxicity against human A549 cells by SRB assay. Format: functional, cell-based. The procedure, abridged: (§2)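 Cells exposed to compound or DMSO for the stated periods, fixed with 10% TCA, then stained with 0.4% (w/v) SRB in 1% acetic acid. Unbound dye removed with 1% acetic acid, bound dye dissolved in 10 mM Trizma base, absorbance read at 515 nm.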
A general note: Sulforhodamine B stains cellular protein and so reports cell mass.

A short description of experiment [1]: Cytotoxicity against human Hep3B cells by MTT assay. Format: functional, cell-based, Hep 3B2. The procedure, abridged: as §1
The test system of another experiment is KB. Briefly: Cytotoxicity against human KB cells by SRB assay. Format: functional, cell-based. In short, it runs like this: as §2
A short description of experiment [2]: Cytotoxicity against human KBVIN cells by SRB assay. Type of experiment: functional, cell-based. In short, it runs like this:
as §2

A further experiment has as its system DU-145. Briefly: Cytotoxicity against human DU145 cells by SRB assay. Format: functional, cell-based. In short, it runs like this: as §2
Experiment [3] is described as follows: Displacement of [3H]colchicine from tubulin at 1 uM […]. In short, it runs like this: (§3)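 Tubulin (1.0 μM) incubated 10 min at 37 °C with 5.0 μM [3H]colchicine and inhibitor at 1.0 or 5.0 μM. At this time roughly 40–60% of maximal colchicine binding has occurred. Inhibition of radiolabel binding measured.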
Experiment [4] is described as follows: Inhibition of tubulin polymerization. In short, it runs like this:
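Turbidimetric assembly assay. Tubulin 1.0 mg/mL (10 μM) preincubated 15 min at 30 °C with varying drug concentrations, without GTP. Samples then chilled, 0.4 mM GTP added, and turbidity followed for 20 min at 30 °C after a temperature jump from 0 °C.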

A short description of experiment [5]: Displacement of [3H]colchicine from tubulin at 5 uM by turbidimetry. The procedure, abridged: as §3
In general terms: In a radioligand displacement assay an active substance lowers the binding of a labelled ligand.

For the next experiment, the system named is HCC 2998. Briefly: Cytotoxicity against human HCC2998 cells. Type of experiment: functional, cell-based.
The next experiment deals with KM12. In words: Cytotoxicity against human KM12 cells. Type of experiment: functional, cell-based.
Another experiment deals with SF-539. In words: Cytotoxicity against human SF539 cells. Type of experiment: functional, cell-based.
A further experiment deals with SNB-75. Briefly: Cytotoxicity against human SNB75 cells. Format: functional, cell-based.
The test system of the next experiment is SK-MEL-5. Briefly: Cytotoxicity against human SK-MEL-5 cells. Type of experiment: functional, cell-based.
The test system of a further experiment is IGROV-1. Briefly: Cytotoxicity against human IGROV1 cells. Format: functional, cell-based.
In experiment [6] the test system is OVCAR-3. Briefly: Cytotoxicity against human OVCAR-3 cells. Format: functional, cell-based.
The subject of experiment [7] is OVCAR-3. Briefly: Antitumor activity against human OVCAR-3 cells xenografted in nude mouse dosed as ip once weekly for three courses. Format: functional.
For experiment [8], the system named is OVCAR-3. Briefly: Antitumor activity against human OVCAR-3 cells xenografted in nude mouse assessed as life span extension at 200 mg/kg, ip once weekly for three courses. Type of experiment: functional. To be noted: route intraperitoneal.
The subject of experiment [9] is OVCAR-3. Briefly: Antitumor activity against human OVCAR-3 cells xenografted in nude mouse assessed as life span extension at 134 mg/kg, ip once weekly for three courses. Type of experiment: functional. To be noted: route intraperitoneal.
Experiment [10] deals with OVCAR-3. In words: Antitumor activity against human OVCAR-3 cells xenografted in nude mouse assessed as life span extension at 79 mg/kg, ip once weekly for three courses. Format: functional. As to conditions: route intraperitoneal.

On to `O=c1cc(-c2cc3ccccc3s2)[nH]c2cc3c(cc12)OCO3`, for which the IC50 (in the experiment on HL-60; with HCT-116; in the experiment on A549; in experiment [1]; in the experiment with KB; in [2]) was more than 1000 nM each time. In addition, the IC50 in the experiment on DU-145 is more than 1000 nM.
`COc1ccc(/C=C\c2cc(OC)c(OC)c(OC)c2)cc1O`: the Activity in experiment [3] stood at 91%.
On to `O=c1cc(-c2coc3ccccc23)[nH]c2cc3c(cc12)OCO3`, for which the IC50 in [4] is 580 nM; with HL-60 it was 30 nM; in the experiment on HCT-116 it was 50 nM; with A549 it was 2980 nM; in experiment [1], 90 nM; with KB, 1050 nM. Besides, the 50% inhibitory concentration (IC50) amounted to 590 nM in [2] and 1870 nM in the experiment on DU-145. Further, the Activity in [3] worked out at 39%; in [5] it was 51%. The outcome in the experiment on HCC 2998, in the experiment on KM12, with SF-539, in the experiment with SNB-75, in the experiment on SK-MEL-5 and with IGROV-1 was Active. Further, the result in the experiment with OVCAR-3 [6] was Active.
`COc1cccc(-c2cc(O)c3cc(N4CCCC4)ccc3n2)c1`: in the experiment with OVCAR-3 [7], the MTD stood at 25 mg/kg.
Take `O=c1cc(-c2ccc3ccccc3n2)[nH]c2cc3c(cc12)OCO3`: the IC50 is more than 40000 nM in experiment [4]; more than 5000 nM with HL-60; more than 5000 nM in the experiment on HCT-116; more than 5000 nM with A549; more than 5000 nM in experiment [1]; more than 5000 nM in the experiment with KB. The IC50 (in experiment [2]; in the experiment on DU-145) was more than 5000 nM in each case.
On to `O=c1cc(-c2cccc3cc4ccccc4cc23)[nH]c2cc3c(cc12)OCO3`, for which the IC50 in [4] was more than 40000 nM; with HL-60, 530 nM; in the experiment on HCT-116, 1600 nM; in [1], 2200 nM.
With `O=c1cc(-c2cnc3ccccc3c2)[nH]c2cc3c(cc12)OCO3`, the IC50 in [4] is more than 4000 nM; in the experiment with HL-60, more than 100 nM; with HCT-116 it was more than 100 nM; in the experiment with A549 it was more than 100 nM; in experiment [1] it was more than 100 nM; with KB it was more than 100 nM. The IC50 (in [2]; in the experiment on DU-145) was more than 100 nM throughout.
In the case of `O=c1cc(-c2csc3ccccc23)[nH]c2cc3c(cc12)OCO3`, the IC50 is 760 nM in experiment [4]; 170 nM in the experiment on HL-60; 140 nM in the experiment on HCT-116; more than 250 nM with A549; 60 nM in experiment [1]; more than 250 nM in the experiment on KB. The IC50 (in [2]; in the experiment with DU-145) was more than 250 nM throughout. The Activity in experiment [3] was determined as 25%; in [5] it was 61%.
In the case of `O=c1cc(-c2cc3ccccc3o2)[nH]c2cc3c(cc12)OCO3`, the IC50 was more than 4000 nM in experiment [4]; more than 1000 nM in the experiment on HL-60; more than 1000 nM with HCT-116; more than 1000 nM with A549; more than 1000 nM in experiment [1]; more than 1000 nM with KB. Moreover, the concentration for half-maximal inhibition (IC50) (in experiment [2]; with DU-145) was more than 1000 nM each time.
As for `O=c1cc(-c2ccc3ccccc3c2)[nH]c2cc3c(cc12)OCO3`, the IC50 in [4] is more than 40000 nM; in the experiment with HL-60, 500 nM; in the experiment on HCT-116 it was more than 1000 nM; in the experiment with A549 it was more than 1000 nM; in experiment [1], more than 1000 nM; with KB, more than 1000 nM. Besides, the IC50 (in experiment [2]; in the experiment on DU-145) was more than 1000 nM in each case.
As to `O=c1cc(-c2cccc3ncccc23)[nH]c2cc3c(cc12)OCO3`, the IC50 in experiment [4] is 27000 nM; in the experiment on HL-60, more than 10000 nM; in the experiment with HCT-116, more than 10000 nM; with A549, more than 10000 nM; in experiment [1], more than 10000 nM; in the experiment with KB, more than 10000 nM. The IC50 (in [2]; in the experiment with DU-145) was more than 10000 nM in each case.
For `O=c1cc(-c2cccc3ccccc23)[nH]c2cc3c(cc12)OCO3`, the IC50 was found to be 640 nM in experiment [4]; 70 nM in the experiment on HL-60; 70 nM in the experiment with HCT-116; 130 nM in the experiment with A549; 70 nM in experiment [1]; 130 nM in the experiment with KB. The IC50 in [2] turned out to be 190 nM; in the experiment with DU-145 it was 130 nM. For the same compound, the figures for the Activity in experiment [3] and in experiment [5] were 33% and 67%, respectively.
As for `O=c1cc(-c2ccnc3ccccc23)[nH]c2cc3c(cc12)OCO3`, the IC50 in [4] is more than 40000 nM; with HL-60, more than 5000 nM; in the experiment with HCT-116, more than 5000 nM; with A549, more than 5000 nM; in [1], more than 5000 nM; with KB, more than 5000 nM. Besides, the IC50 (in [2]; with DU-145) was more than 5000 nM each time.
On to `Cc1c(-c2cccc3ccccc23)c(=O)[nH]c2cc3c(cc12)OCO3`, for which the concentration for half-maximal inhibition (IC50) in the experiment on HL-60 was more than 10000 nM; in the experiment with HCT-116 it was more than 10000 nM; in [1], 4300 nM.
Compound `Cc1cnc2nc(-c3csc4ccccc34)cc(O)c2c1` displayed an IC50 in [4] of 370 nM.
`O=c1cc(-c2ccccc2F)[nH]c2cc3c(cc12)OCO3` registered an MTD in the experiment on OVCAR-3 [7] of more than 200 mg/kg. Besides, the Activity in the experiment with OVCAR-3 [8] is 124%; in the experiment on OVCAR-3 [9], 133%; in the experiment on OVCAR-3 [10], 79%.

As usually defined, the IC50 is the concentration that gives 50% inhibition. Higher therefore signals lower potency.
